Measured values taken from ChEMBL document CHEMBL4342523, “Discovery and Development of S6821 and S7958 as Potent TAS2R8 Antagonists” (J Med Chem, 2020).

Legend:
[1] = target: Taste receptor type 2 member 50 (Homo sapiens) (UniProt P59544); test: Antagonist activity at recombinant human TAS2R50 transiently expressed in HEK293T co-expressing Galpha16gust44 assessed as inhibition of andrographolide-induced intracellular calcium level by measuring remaining activity at 25 uM by fluo-4AM dye based FLIPR assay relative to control; type: functional, cell-based
Chain of Taste receptor type 2 member 50 (Homo sapiens) (P59544 whole entry): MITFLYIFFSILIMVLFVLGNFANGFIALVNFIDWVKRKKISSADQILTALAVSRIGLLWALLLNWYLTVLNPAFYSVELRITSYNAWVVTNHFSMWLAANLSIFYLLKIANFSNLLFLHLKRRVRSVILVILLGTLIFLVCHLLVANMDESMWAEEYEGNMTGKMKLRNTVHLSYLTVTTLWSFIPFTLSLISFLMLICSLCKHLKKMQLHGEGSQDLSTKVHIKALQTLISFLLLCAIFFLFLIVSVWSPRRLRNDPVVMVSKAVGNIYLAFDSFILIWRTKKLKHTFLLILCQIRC

[2] = target: T1, Taste receptor type 2 member 8 (Homo sapiens) (UniProt Q9NYW2); test: Antagonist activity at recombinant human TAS2R8 transiently expressed in HEK293T co-expressing Galpha16gust44 assessed as inhibition of andrographolide-induced intracellular calcium level by measuring remaining activity at 25 uM by fluo-4AM dye based FLIPR assay relative to control; type: functional, cell-based
T1 sequence (whole entry): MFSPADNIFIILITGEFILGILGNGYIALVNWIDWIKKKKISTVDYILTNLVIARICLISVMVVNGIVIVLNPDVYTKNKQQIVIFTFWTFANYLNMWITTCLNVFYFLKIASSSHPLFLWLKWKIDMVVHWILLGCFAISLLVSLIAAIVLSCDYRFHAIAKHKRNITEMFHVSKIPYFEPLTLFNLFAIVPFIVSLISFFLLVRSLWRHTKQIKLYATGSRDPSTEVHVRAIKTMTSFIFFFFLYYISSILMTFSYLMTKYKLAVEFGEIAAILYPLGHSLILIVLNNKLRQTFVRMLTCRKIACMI

[3] = target: Taste receptor type 2 member 4 (Homo sapiens) (UniProt Q9NYW5); test: Antagonist activity at recombinant human TAS2R4 transiently expressed in HEK293T co-expressing Galpha16gust44 assessed as inhibition of chloroquine-induced intracellular calcium level by measuring remaining activity at 25 uM by fluo-4AM dye based FLIPR assay relative to control; type: functional, cell-based
Chain of Taste receptor type 2 member 4 (Homo sapiens) (Q9NYW5 whole entry): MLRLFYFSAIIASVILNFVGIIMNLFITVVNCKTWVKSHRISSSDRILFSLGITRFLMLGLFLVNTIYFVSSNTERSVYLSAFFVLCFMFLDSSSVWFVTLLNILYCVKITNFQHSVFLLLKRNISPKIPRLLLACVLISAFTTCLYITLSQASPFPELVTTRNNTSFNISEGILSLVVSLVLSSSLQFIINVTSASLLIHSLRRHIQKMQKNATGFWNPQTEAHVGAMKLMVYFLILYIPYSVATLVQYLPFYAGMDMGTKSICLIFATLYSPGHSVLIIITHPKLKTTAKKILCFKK

[4] = target: T2, Taste receptor type 2 member 8 (Homo sapiens, UniProt Q9NYW2); test: Antagonist activity at recombinant human TAS2R8 stably expressed in cells co-expressing Galpha16gust44 assessed as inhibition of andrographolide-induced intracellular calcium level measured for 100 secs by fluo-4 dye based FLIPR assay; type: functional, cell-based
T2 sequence (Q9NYW2 whole entry): T1 sequence (whole entry)
Method in brief: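 Recombinant cells stably expressing G16t44 chimera and TAS2R8 (clones isolated by limiting dilution), plated 24 h before assay; loaded with fluo-4 in PBS 60 min, washed, rested 15 min in dark at RT. Andrographolide agonist at its EC80, premixed with antagonist and added together; final DMSO 0.5%. Baseline read 10 s, then fluorescence followed 100 s on FLIPR.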

[5] = target: Taste receptor type 2 member 13 (Homo sapiens) (UniProt Q9NYV9); test: Antagonist activity at recombinant human TAS2R13 transiently expressed in HEK293T co-expressing Galpha16gust44 assessed as inhibition of oxyphenonium-induced intracellular calcium level by measuring remaining activity at 25 uM by fluo-4AM dye based FLIPR assay relative to control; type: functional, cell-based
Chain of Taste receptor type 2 member 13 (Homo sapiens) (Q9NYV9 whole entry): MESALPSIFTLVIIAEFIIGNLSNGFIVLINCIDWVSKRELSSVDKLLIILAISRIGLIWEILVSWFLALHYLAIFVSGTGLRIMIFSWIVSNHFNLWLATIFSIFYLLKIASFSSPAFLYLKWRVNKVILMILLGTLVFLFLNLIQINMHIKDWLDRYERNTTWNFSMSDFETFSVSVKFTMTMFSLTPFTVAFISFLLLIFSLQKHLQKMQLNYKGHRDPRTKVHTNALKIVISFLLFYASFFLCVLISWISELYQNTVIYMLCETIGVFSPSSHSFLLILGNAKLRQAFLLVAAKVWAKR

[6] = Ratio of solubility of the compound in pH 7.1 buffer measured after 24 hrs to IC50 for antagonist activity at recombinant human TAS2R8 expressed in cells co-expressing Galpha16gust44 assessed as inhibition of andrographolide-induced intracellular calcium level; type: cell-based
[7] = target: Taste receptor type 2 member 31 (Homo sapiens) (UniProt P59538); test: Antagonist activity at recombinant human TAS2R31 transiently expressed in HEK293T co-expressing Galpha16gust44 assessed as inhibition of aristolochic acid-induced intracellular calcium level by measuring remaining activity at 25 uM by fluo-4AM dye based FLIPR assay relative to control; type: functional, cell-based
Chain of Taste receptor type 2 member 31 (Homo sapiens) (P59538 whole entry): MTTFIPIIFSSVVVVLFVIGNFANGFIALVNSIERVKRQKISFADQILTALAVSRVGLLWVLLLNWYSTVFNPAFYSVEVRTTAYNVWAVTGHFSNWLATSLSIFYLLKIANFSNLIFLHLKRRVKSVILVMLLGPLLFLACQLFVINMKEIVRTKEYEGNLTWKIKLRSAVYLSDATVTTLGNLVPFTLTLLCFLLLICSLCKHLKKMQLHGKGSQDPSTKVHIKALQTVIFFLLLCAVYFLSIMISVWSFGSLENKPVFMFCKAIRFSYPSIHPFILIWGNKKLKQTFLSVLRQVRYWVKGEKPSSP

[8] = target: Taste receptor type 2 member 30 (Homo sapiens) (UniProt P59541); test: Antagonist activity at recombinant human TAS2R30 transiently expressed in HEK293T co-expressing Galpha16gust44 assessed as inhibition of denatonium-induced intracellular calcium level by measuring remaining activity at 25 uM by fluo-4AM dye based FLIPR assay relative to control; type: functional, cell-based
Chain of Taste receptor type 2 member 30 (Homo sapiens) (P59541 whole entry): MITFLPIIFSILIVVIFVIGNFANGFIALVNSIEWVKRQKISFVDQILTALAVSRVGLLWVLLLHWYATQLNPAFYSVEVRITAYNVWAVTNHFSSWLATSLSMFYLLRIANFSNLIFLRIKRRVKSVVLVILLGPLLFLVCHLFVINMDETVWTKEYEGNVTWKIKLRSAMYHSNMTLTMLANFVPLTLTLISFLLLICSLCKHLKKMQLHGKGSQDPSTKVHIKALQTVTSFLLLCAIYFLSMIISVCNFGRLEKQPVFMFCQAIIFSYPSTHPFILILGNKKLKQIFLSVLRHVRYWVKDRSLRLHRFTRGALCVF

[9] = target: Taste receptor type 2 member 43 (Homo sapiens) (UniProt P59537); test: Antagonist activity at recombinant human TAS2R43 transiently expressed in HEK293T co-expressing Galpha16gust44 assessed as inhibition of aristolochic acid-induced intracellular calcium level by measuring remaining activity at 25 uM by fluo-4AM dye based FLIPR assay relative to control; type: functional, cell-based
Chain of Taste receptor type 2 member 43 (Homo sapiens) (P59537 whole entry): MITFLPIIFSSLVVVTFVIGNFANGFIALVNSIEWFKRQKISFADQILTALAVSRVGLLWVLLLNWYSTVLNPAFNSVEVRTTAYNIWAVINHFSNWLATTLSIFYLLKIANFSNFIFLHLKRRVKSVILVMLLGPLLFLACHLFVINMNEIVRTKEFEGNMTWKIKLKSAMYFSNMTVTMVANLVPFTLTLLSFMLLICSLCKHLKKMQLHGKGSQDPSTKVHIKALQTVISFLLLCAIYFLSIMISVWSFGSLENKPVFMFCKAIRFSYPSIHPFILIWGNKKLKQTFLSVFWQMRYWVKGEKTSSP

[10] = target: Taste receptor type 2 member 41 (Homo sapiens) (UniProt P59536); test: Antagonist activity at recombinant human TAS2R41 transiently expressed in HEK293T co-expressing Galpha16gust44 assessed as inhibition of picric acid-induced intracellular calcium level by measuring remaining activity at 25 uM by fluo-4AM dye based FLIPR assay relative to control; type: functional, cell-based
Chain of Taste receptor type 2 member 41 (Homo sapiens) (P59536 whole entry): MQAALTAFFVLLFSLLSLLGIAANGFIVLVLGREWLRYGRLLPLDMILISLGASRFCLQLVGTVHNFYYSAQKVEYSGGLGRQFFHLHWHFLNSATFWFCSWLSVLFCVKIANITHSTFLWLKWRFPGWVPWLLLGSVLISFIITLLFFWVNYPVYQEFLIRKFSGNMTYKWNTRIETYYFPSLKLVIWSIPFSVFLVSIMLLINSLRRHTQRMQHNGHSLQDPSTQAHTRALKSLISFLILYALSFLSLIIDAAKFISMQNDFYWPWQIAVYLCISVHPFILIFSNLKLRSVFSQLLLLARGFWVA

[11] = target: Taste receptor type 2 member 39 (Homo sapiens) (UniProt P59534); test: Antagonist activity at recombinant human TAS2R39 transiently expressed in HEK293T co-expressing Galpha16gust44 assessed as inhibition of ranitidine-induced intracellular calcium level by measuring remaining activity at 25 uM by fluo-4AM dye based FLIPR assay relative to control; type: functional, cell-based
Chain of Taste receptor type 2 member 39 (Homo sapiens) (P59534 whole entry): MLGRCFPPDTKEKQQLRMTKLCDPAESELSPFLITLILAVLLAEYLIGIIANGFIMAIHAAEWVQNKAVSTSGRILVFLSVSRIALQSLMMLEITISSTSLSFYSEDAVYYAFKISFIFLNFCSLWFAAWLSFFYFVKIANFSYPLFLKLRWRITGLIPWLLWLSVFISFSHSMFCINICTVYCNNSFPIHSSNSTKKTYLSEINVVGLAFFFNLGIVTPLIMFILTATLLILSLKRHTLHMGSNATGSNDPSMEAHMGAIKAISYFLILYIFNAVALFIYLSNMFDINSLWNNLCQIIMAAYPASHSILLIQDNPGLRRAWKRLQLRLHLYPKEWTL

[12] = target: T3, Taste receptor type 2 member 14 (Homo sapiens) (UniProt Q9NYV8); test: Antagonist activity at recombinant human TAS2R14 transiently expressed in HEK293T co-expressing Galpha16gust44 assessed as inhibition of aristolochic acid-induced intracellular calcium level by measuring remaining activity at 25 uM by fluo-4AM dye based FLIPR assay relative to control; type: functional, cell-based
T3 sequence (whole entry): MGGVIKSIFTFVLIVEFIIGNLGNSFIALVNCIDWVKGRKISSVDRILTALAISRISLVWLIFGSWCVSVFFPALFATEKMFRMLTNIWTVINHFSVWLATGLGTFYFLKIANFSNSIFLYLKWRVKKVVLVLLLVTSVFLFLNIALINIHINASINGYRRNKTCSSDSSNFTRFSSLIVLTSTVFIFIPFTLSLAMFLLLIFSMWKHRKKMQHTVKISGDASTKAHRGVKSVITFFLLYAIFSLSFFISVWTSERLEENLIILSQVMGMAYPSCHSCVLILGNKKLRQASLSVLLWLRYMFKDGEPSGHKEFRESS

[13] = target: Taste receptor type 2 member 3 (Homo sapiens) (UniProt Q9NYW6); test: Antagonist activity at recombinant human TAS2R3 transiently expressed in HEK293T co-expressing Galpha16gust44 assessed as inhibition of chloroquine-induced intracellular calcium level by measuring remaining activity at 25 uM by fluo-4AM dye based FLIPR assay relative to control; type: functional, cell-based
Chain of Taste receptor type 2 member 3 (Homo sapiens) (Q9NYW6 whole entry): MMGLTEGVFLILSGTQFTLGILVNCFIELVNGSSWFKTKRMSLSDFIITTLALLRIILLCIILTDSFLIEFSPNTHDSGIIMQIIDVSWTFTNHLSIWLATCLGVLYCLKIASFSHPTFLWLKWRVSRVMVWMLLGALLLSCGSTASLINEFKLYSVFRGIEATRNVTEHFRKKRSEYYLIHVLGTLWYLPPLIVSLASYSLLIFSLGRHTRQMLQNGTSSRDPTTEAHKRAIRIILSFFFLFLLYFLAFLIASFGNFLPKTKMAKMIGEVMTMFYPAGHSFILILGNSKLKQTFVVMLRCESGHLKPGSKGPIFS

[14] = target: Taste receptor type 2 member 16 (Homo sapiens) (UniProt Q9NYV7); test: Antagonist activity at recombinant human TAS2R16 transiently expressed in HEK293T co-expressing Galpha16gust44 assessed as inhibition of salicin-induced intracellular calcium level by measuring remaining activity at 25 uM by fluo-4AM dye based FLIPR assay relative to control; type: functional, cell-based
Chain of Taste receptor type 2 member 16 (Homo sapiens) (Q9NYV7 whole entry): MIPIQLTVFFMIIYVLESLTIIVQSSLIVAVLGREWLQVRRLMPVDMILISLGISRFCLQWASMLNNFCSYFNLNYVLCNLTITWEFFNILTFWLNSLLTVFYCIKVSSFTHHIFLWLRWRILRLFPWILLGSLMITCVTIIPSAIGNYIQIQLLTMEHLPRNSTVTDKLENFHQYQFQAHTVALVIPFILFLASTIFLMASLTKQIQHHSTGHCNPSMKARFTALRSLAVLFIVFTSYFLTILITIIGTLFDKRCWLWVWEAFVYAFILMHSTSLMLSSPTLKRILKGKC

[15] = target: Taste receptor type 2 member 9 (Homo sapiens) (UniProt Q9NYW1); test: Antagonist activity at recombinant human TAS2R9 transiently expressed in HEK293T co-expressing Galpha16gust44 assessed as inhibition of ofloxacin-induced intracellular calcium level by measuring remaining activity at 25 uM by fluo-4AM dye based FLIPR assay relative to control; type: functional, cell-based
Chain of Taste receptor type 2 member 9 (Homo sapiens) (Q9NYW1 whole entry): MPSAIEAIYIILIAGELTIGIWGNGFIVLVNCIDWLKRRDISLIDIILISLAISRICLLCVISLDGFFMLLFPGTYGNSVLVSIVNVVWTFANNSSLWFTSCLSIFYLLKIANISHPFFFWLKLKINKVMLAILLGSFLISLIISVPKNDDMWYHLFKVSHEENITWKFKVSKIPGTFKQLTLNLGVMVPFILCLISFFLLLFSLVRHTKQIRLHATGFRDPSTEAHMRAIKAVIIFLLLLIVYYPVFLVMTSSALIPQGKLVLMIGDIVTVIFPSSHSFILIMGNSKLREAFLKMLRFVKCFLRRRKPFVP

Activity [1] [%] | Activity [2] [%] | Activity [3] [%] | IC50 [4] [nM] | Activity [5] [%] | Activity [7] [%] | Activity [8] [%] | Activity [9] [%] | Activity [10] [%] | Activity [11] [%] | Activity [12] [%] | Activity [13] [%] | Activity [14] [%] | Activity [15] [%] | Structure (SMILES) | Ratio [6]
99 | 13 | 117 | 20 | 127 | 92 | 112 | 84 | 99 | 74 | 124 | 103 | 98 | 106 | Cc1noc(C)c1Cn1cc(N2C(=O)CN(Cc3cccc(O)c3)C2=O)cn1 | 11600
91 | 7 | 215 | 60 | 95 | 59 | 43 | 88 | 133 | 150 | 97 | 72 | 88 | 98 | Cc1noc(C)c1Cn1cc(N2C(=O)N(Cc3cccc(O)c3)C(C)(C)C2=O)cn1 | 1290
